Assay results taken from publication PMC11861226 (Journal of Cancer Research and Clinical Oncology, 2025).

Tests used:
[1] = ref Lamba et al. [2021]; Kondo et al. [2022]; Järvinen et al. [2023]; cited from earlier work
[2] = test system: glioblastoma cancer cell nuclei; settings: glioblastoma patients; ref Ho et al. [2022]; cited from earlier work
22Rv1 Xenograft Mice = test: ^68Ga-DOTA-PSMA micro-PET/CT imaging of 22Rv1 xenograft mice; format: in vivo, mouse; settings: PET/CT imaging, 22Rv1 tumor
In short: (§1)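 Tracer was labelled with ⁶⁸Ga (generator eluted with 0.1 mol/l HCl) in sodium acetate buffer, pH 3–4, at 95 °C for 15 min. Male six-week-old nude mice bearing 22Rv1 xenografts received 3.7 MBq via the tail vein. Animal PET/CT imaging followed at multiple time points after injection to track tracer accumulation in tumour and surrounding organs.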

[3] = as above; format: in vivo, mouse; settings: mouse, tumor / non-tumor (muscle), iv, 3.7 MBq, total radioactivity
In short: as §1

[4] = ^68Ga-DOTA-PSMA organ biodistribution by γ-counter, 22Rv1 xenograft mice; format: in vivo; settings: mouse, tumor, iv, 3.7 MBq, total radioactivity
In short: (§2)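 Male six-week-old SPF nude mice: normal (n = 15), 22Rv1 xenograft (n = 12) or PC-3 xenograft (n = 12), with three animals per time point. Each received 3.7 MBq i.v. via the tail vein. Tracer was labelled with ⁶⁸Ga (generator eluted with 0.1 mol/l HCl) in sodium acetate, pH 3–4, at 95 °C for 15 min. Mice were killed by cervical dislocation; organs were excised, weighed and γ-counted for %ID/g. Mean ± SD.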

[5] = ^68Ga-DOTA-PSMA organ biodistribution by γ-counter, PC-3 xenograft mice; format: in vivo; settings: mouse, tumor, iv, 3.7 MBq, total radioactivity
In short: as §2

Compound: Sodium mercaptoundecahydro-closo-dodecaborate [BSH]
- water solubility [1]: more water-soluble

Compound: N[C@@H](Cc1ccc(B(O)O)cc1)C(=O)O [BPA, Boronophenylalanine]
- water solubility [1]: poor water solubility

Compound: O=C([O-])CN(CCN(CC(=O)[O-])CC(=O)O)CCN(CC(=O)[O-])CC(=O)O.[Gd+3] [^157Gd-DTPA]
- cancer cell nuclei found to contain the agent [2]: 6.1%

Compound: O=C(O)CC[C@H](NC(=O)N[C@@H](CCCCNC(=O)[C@H](Cc1ccc2ccccc2c1)NC(=O)CCCCCNC(=O)CN1CCN(CC(=O)O)CCN(CC(=O)O)CCN(CC(=O)O)CC1)C(=O)O)C(=O)O [^68Ga-DOTA-PSMA, metal not drawn]
- time of peak radiotracer uptake post-injection (22Rv1 Xenograft Mice): 2 h
- tissue to tissue ratio at 2 h [3]: 6.95 ± 0.6
- tissue uptake at 2 h [4]: 27.1 ± 2.55 %ID/g
- tissue uptake at 2 h [5]: 6.23 ± 0.79 %ID/g
